Reference: PMC9362842 (Bioconjugate chemistry, 2022)
Read-outs that look alike come from different tables or passages of the source. Marks after values point to notes of the source that are not given here. One block for each compound: values may come before it.

Experiments:
[1] = format: physicochemical; conditions: pH 7.4, 25 °C, I = 0.1 M KCl; for pLa (−log [M]free): [M]total = 10^−6 M, [L]total = 10^−5 M
Summary of the method: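 Protonation constants of the free chelator are first determined by pH potentiometric titration (25 °C, 0.1 M KCl ionic strength), then La³⁺ stability constants (log KLaL) by the same method, all in triplicate. The fifth and sixth protonation constants are not determined over the pH ranges used. Conditional constants and pLa at pH 7.4 are calculated from the protonation and stability constants.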

[2] = cited from earlier work
[3] = cited from earlier work; remark: listed apart in the source
GPC3 = GPC3 (Homo sapiens, UniProt P51654); test: Bio-layer interferometry; format: binding; conditions: BLI, immobilized GPC3 antigen, global fit
[4] = Hydrolytic stability of the -NCS group in pH 9.1 NaHCO3 buffer; format: physicochemical
HepG2 (GPC3+) xenografts = format: in vivo, athymic nude mice; conditions: 100 nCi

Compound: O=C(O)c1cccc(CN2CCOCCOCCN(Cc3cccc(C(=O)O)n3)CCOCCOCC2)n1 [H2macropa]
pLa (−log [M]free) [1]: 15.58
log K´La (conditional stability constant) [1]: 14.63
log K1 (protonation constant) ([2]; 0.1 M KCl): 7.41(1)^c
log K2 (protonation constant) ([2]; 0.1 M KCl): 6.85(1)^c
log K3 (protonation constant) ([2]; 0.1 M KCl): 3.32(1)^c
log K4 (protonation constant) ([2]; 0.1 M KCl): 2.36(1)^c
log K5 (protonation constant) ([2]; 0.1 M KCl): 1.69(1)^c
log KLaHL ([3]; 0.1 M KCl): 2.28(3) ^ c

Compound: [^225Ac]Ac-GC33-BZM: ^225Ac-labeled GC33-BZM antibody radioconjugate
tumor uptake compared with ^225Ac[Ac]-GC33-M (HepG2 (GPC3+) xenografts; 48 and 96 h): effectively indistinguishable
tumor uptake (HepG2 (GPC3+) xenografts; 48 and 96 h post-injection): clear, specific tumor uptake

Compound: GC33-BZM: H2BZmacropa-NCS conjugate of the antibody GC33
Kd (GPC3): 0.19 nM

Second part, led by results:

Kd (GPC3): 0.042 nM
Compound: GC33: glypican-3 (GPC3)-targeting antibody codrituzumab

pLa (−log [M]free) [1]: 16.62
log K´La (conditional stability constant) [1]: 15.67
Compound: O=C(O)CN1CCN(CC(=O)O)CCN(CC(=O)O)CCN(CC(=O)O)CC1 [H4DOTA, tetraazacyclododecane-1,4,7,10-tetraacetic acid]
log K1 (protonation constant) ([2]; 0.1 M KCl): 11.14^d
log K2 (protonation constant) ([2]; 0.1 M KCl): 9.69^d
log K3 (protonation constant) ([2]; 0.1 M KCl): 4.84^d
log K4 (protonation constant) ([2]; 0.1 M KCl): 3.95^d
log KLaHL ([3]; 0.1 M KCl): 2.5(2) ^ d
log KLaL (La^3+ stability constant) ([3]; 0.1 M KCl): 21.7(1) ^ d

t1/2 of -NCS hydrolysis to the amine ([4]; buffer, pH 9.1): 1.25 h
time to complete hydrolysis to the amine ([4]; pH 9.1 NaHCO3 buffer, room temperature): approximately 5 h
Compound: O=C(O)c1cccc(CN2CCOCCOCCN(Cc3cc(N=C=S)cc(C(=O)O)n3)CCOCCOCC2)n1 [H2macropa-NCS]

pLa (−log [M]free) [1]: 16.22
log K´La (conditional stability constant) [1]: 15.27
Compound: O=C(O)CN(CCN(CC(=O)O)CC(=O)O)CCN(CC(=O)O)CC(=O)O [H5DTPA, diethylenetriamine pentaacetic acid]
log K1 (protonation constant) ([2]; 0.1 M): 10.45^e
log K2 (protonation constant) ([2]; 0.1 M): 8.53^e
log K3 (protonation constant) ([2]; 0.1 M): 4.28^e
log K4 (protonation constant) ([2]; 0.1 M): 2.65^e
log K5 (protonation constant) ([2]; 0.1 M): 1.82^e
log KLaL (La^3+ stability constant) ([3]; 0.1 M): 19.48 ^ e

pLa (−log [M]free) [1]: 13.62
log K´La (conditional stability constant) [1]: 12.67
Compound: O=C(O)CN(CCN(CC(=O)O)CC(=O)O)CC(=O)O [H4EDTA, ethylenediamine tetraacetic acid]
log K1 (protonation constant) ([2]; 0.1 M): 10.17^e
log K2 (protonation constant) ([2]; 0.1 M): 6.11^e
log K3 (protonation constant) ([2]; 0.1 M): 2.68^e
log K4 (protonation constant) ([2]; 0.1 M): 2.00^e
log K5 (protonation constant) ([2]; 0.1 M): 1.5^e
log KLaHL ([3]; 0.1 M): 2.24 ^ e
log KLaL (La^3+ stability constant) ([3]; 0.1 M): 15.46 ^ e
